# Laboratory results from ChEMBL document CHEMBL5715946 (Chem Biol, 2010).
# Active and inactive are the calls of the source. The calls are words filed in the database; no cut-off is given here.
# Columns and labels:
# [1] = test system: Antioxidant response element; test: Induction of ARE-mediated HO-1 mRNA expression in MIF siRNA transfected rat H9c2 cells at 3 uM measured after 24 hrs in presence of rat MIF by RT-qPCR analysis; format: cell-based
# Method in brief: (§1)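 H9c2 cells transfected with MIF siRNA or control siRNA (100 nM, Oligofectamine), then treated with 3 μM compound with or without 0.8 μM rMIF for 24 hr. GST Ya and HO-1 mRNA by real-time qPCR; mean ± SD, n = 3. MIF effect on drug efficacy tested by Aspin-Welch test.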
# [2] = Upregulation of catalase gene expression in serum-deprived neonatal Wistar rat cardiomyocyte at 0.37 uM incubated for 21 hrs by microarray analysis relative to control; format: functional, Cardiac muscle cell
# Method in brief: (§2)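 Primary neonatal rat cardiomyocytes, isolated by proteinase digestion with preplating to deplete nonmyocytes, cultured in serum-free medium with or without 0.37 μM compound for 21 hr. Total RNA was recovered and global expression profiled on an Affymetrix GeneChip rat genome U34A array (about 7000 known genes). Change is relative to untreated cells.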
# [3] = molecular target: T1, Macrophage migration inhibitory factor (Homo sapiens, UniProt P14174); test: Binding affinity to BTZO-12 sensor chip immobilized human MIF expressed in Escherichia coli BL21 (DE3) by SPR analysis
# T1 sequence (P14174 whole entry): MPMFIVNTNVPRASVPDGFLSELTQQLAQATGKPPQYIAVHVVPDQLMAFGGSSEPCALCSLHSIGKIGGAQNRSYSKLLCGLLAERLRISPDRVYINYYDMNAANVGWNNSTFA
# Method in brief: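 Sensor chip carrying immobilized BTZO-12; MIF (wild type or point mutants) passed over it and specific binding monitored by surface plasmon resonance.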
# Rattus norvegicus = species on record: Rattus norvegicus; test: Binding affinity to rat 6His-tagged VILIP3 expressed in Escherichia coli BL21 (DE3) at 400 nM incubated for 6 hrs using labelled compound by scintillation proximity assay
# Method in brief: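 Scintillation proximity assay: 6His-tagged protein (hMIF, rat GST Ya or rat VILIP3) captured on copper His-tag SPA beads with [3H]-BTZO-1; emitted light counted on a microplate scintillation counter. Mean of n = 2.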
# [4] = molecular target: Macrophage migration inhibitory factor (Rattus norvegicus) (UniProt P30904); test: Inhibition of MIF tautomerase activity in rat H9c2 cells at 30 uM using L-dopachrome carboxy-methyl ester as substrate incubated for 6 hrs under serum-free medium by spectrophotometry relative to control; format: cell-based
# Macrophage migration inhibitory factor (Rattus norvegicus), sequence (P30904 2-115 limits assumed): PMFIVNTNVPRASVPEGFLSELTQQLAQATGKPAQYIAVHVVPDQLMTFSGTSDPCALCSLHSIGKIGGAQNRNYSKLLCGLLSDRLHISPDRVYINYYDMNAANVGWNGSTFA
# Method in brief: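 H9c2 cells exposed to 30 μM compound for 6 hr; MIF tautomerase activity then measured in cell lysate.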
# Cardiac muscle cell = test: Potency index, ratio of trolox MEC1.5 to test compound MEC1.5 for cytoprotective activity against serum deprivation-induced neonatal Wistar rat cardiomyocyte death; format: functional
# [5] = Upregulation of bilirubin-specific UDP glucuronosyltransferase gene expression in serum-deprived neonatal Wistar rat cardiomyocyte at 0.37 uM incubated for 21 hrs by microarray analysis relative to control; format: functional, Cardiac muscle cell
# Method in brief: (§3)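 Primary neonatal rat cardiomyocytes cultured with or without 0.37 μM compound in serum-free medium for 21 hr. Total RNA profiled on the rat genome U34A GeneChip array (about 7000 known genes).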
# [6] = Reduction in MIF expression in MIF siRNA transfected rat H9c2 cell culture medium at 3 uM measured after 24 hrs ELISA relative to control; format: functional; parameters: scale not given: the % may be the effect or the level left
# Method in brief: (§4)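 H9c2 cells transfected with 100 nM rat MIF siRNA or negative-control siRNA using Oligofectamine in Opti-MEM, then treated with 3 μM compound for 24 hr. MIF mRNA by real-time qPCR; MIF protein in cell lysate and medium by ELISA. Mean ± SD, n = 3.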
# [7] = Upregulation of NAD(P)H-menadione oxidoreductase gene expression in serum-deprived neonatal Wistar rat cardiomyocyte at 0.37 uM incubated for 21 hrs by microarray analysis relative to control; format: functional, Cardiac muscle cell; method in brief: as §3
# [8] = test system: Antioxidant response element; test: Induction of rat ARE activity expressed in rat H9c2 cells assessed as increase in ARE luciferase activity measured after 24 hrs by steady-glo luciferase Assay; format: cell-based
# Method in brief: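 H9c2 cells transiently transfected with pGL3-ARE-Luc or pGL3-mARE-Luc, compound exposure 24 hr, luciferase read by Steady-Glo. MEC2.0 is the concentration giving a doubling of luciferase activity. Mean ± SD, n = 4.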
# [9] = Upregulation of Fischer 344 GST Yc subunit gene expression in serum-deprived neonatal Wistar rat cardiomyocyte at 0.37 uM incubated for 21 hrs by microarray analysis relative to control; format: functional, Cardiac muscle cell; method in brief: as §3
# [10] = test system: Antioxidant response element; test: Induction of ARE-mediated HO-1 mRNA expression in MIF siRNA transfected rat H9c2 cells at 3 uM measured after 24 hrs by RT-qPCR analysis; format: cell-based; method in brief: as §1
# [11] = Upregulation of UDP glucuronosyltransferase, exon 1 gene expression in serum-deprived neonatal Wistar rat cardiomyocyte at 0.37 uM incubated for 21 hrs by microarray analysis relative to control; format: functional, Cardiac muscle cell; method in brief: as §3
# [12] = Reduction in MIF expression in MIF siRNA transfected rat H9c2 cell lysates at 3 uM measured after 24 hrs ELISA relative to control; format: functional; parameters: scale not given: the % may be the effect or the level left; method in brief: as §4
# [13] = Upregulation of 3-methylcholanthrene-inducible UDP-glucuronosyltransferase gene expression in serum-deprived neonatal Wistar rat cardiomyocyte at 0.37 uM incubated for 21 hrs by microarray analysis relative to control; format: functional, Cardiac muscle cell; method in brief: as §3
# [14] = test system: Antioxidant response element; test: Induction of ARE activity in serum-deprived neonatal Wistar rat cardiomyocytes assessed as increase in GST Ya mRNA level up to 3 uM measured after 24 hrs by RT-qPCR analysis; format: cell-based; conditions: Cardiomyocyte
# Method in brief: (§5)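 Neonatal rat cardiomyocytes exposed to samples or vehicle in M-199 with 1% penicillin-streptomycin, no serum, for 24 hr. GST Ya and HO-1 mRNA measured by real-time qPCR (mean ± SD, n = 3); protein by western blot with β-actin as control.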
# [15] = molecular target: Macrophage migration inhibitory factor (Rattus norvegicus) (UniProt P30904); test: Binding affinity to BTZO-12 sensor chip immobilized recombinant rat MIF expressed in Escherichia coli BL21 (DE3) at pH 6 by SPR analysis
# Method in brief: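 SPR on a BTZO-12-type sensor chip with purified recombinant rat MIF, binding compared at pH 6.0 and pH 7.3.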
# [16] = Reduction in MIF mRNA expression in rat H9c2 cells transfected with MIF siRNA at 3 uM measured after 24 hrs RT-qPCR analysis relative to control; format: functional; parameters: scale not given: the % may be the effect or the level left; method in brief: as §4
# [17] = Upregulation of thioredoxin reductase gene expression in serum-deprived neonatal Wistar rat cardiomyocyte at 0.37 uM incubated for 21 hrs by microarray analysis relative to control; format: functional, Cardiac muscle cell; method in brief: as §2
# [18] = test system: Antioxidant response element; test: Induction of ARE activity in serum-deprived neonatal Wistar rat cardiomyocytes assessed as increase in HO-1 expression up to 400 nM measured after 24 hrs by Western blot analysis; format: cell-based; conditions: Cardiomyocyte; method in brief: as §5
# [19] = molecular target: Macrophage migration inhibitory factor (Rattus norvegicus) (UniProt P30904); test: Inhibition of recombinant rat MIF expressed in Escherichia coli BL21 (DE3) assessed as reduction in tautomerase activity at 30 uM using L-dopachrome carboxy-methyl ester as substrate by spectrophotometry relative to control
# Method in brief: (§6)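 Purified recombinant rat MIF tautomerase assayed with purified L-dopachrome carboxy-methyl ester as substrate in pH 6.0 buffer; rate taken over the initial 30 s. Mean ± SD, n = 4.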
# [20] = molecular target: Macrophage migration inhibitory factor (Rattus norvegicus) (UniProt P30904); test: Inhibition of recombinant rat MIF expressed in Escherichia coli BL21 (DE3) assessed as reduction in tautomerase activity at 3.75 to 30 uM using L-dopachrome carboxy-methyl ester as substrate by spectrophotometry; conditions: dose 3.75-30 µM; method in brief: as §6
smiles,measurement,setting,value
O=c1nc(-c2ccccn2)sc2ccccc12 [BTZO-1],Activity,[1],Active
same,fold change (FC),[2],2.3
same,Kd,[3],88 nM
same,Activity,Rattus norvegicus,inactive
same,inhibition,[4],20%
same,Ratio,Cardiac muscle cell,10000
same,fold change (FC),[5],5.2
same,Activity,[6],~75%
same,fold change (FC),[7],2.8
same,Activity,[8],Dose-Dependent Effect
same,MEC2,[8],0.82 µM
same,fold change (FC),[9],2.3
same,Activity,[10],inactive
same,fold change (FC),[11],5
same,Activity,[12],~50%
same,fold change (FC),[13],2.1
same,Activity,[14],Active
same,Activity,[15],Active
same,Activity,[16],~80%
same,fold change (FC),[17],2.8
same,Activity,[18],Active
same,inhibition,[19],13%
same,inhibition,[20],Active
